Results: ChEMBL document CHEMBL2069210, “D-ring modified novel isosteviol derivatives: design, synthesis and cytotoxic activity evaluation” (Bioorg Med Chem Lett, 2012)

Legend:
Assay type in all cases: functional, cell-based
[1] = Antiproliferative activity against human EC9706 cells after 72 hrs by MTT assay; details: EC9706, 72 h
In short: (§1)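 Seeded at 5 × 10^3 cells/well and left 24 h. Medium then replaced with fresh medium holding compound over a range of concentrations, and cells incubated a further 72 h. 0.5 mg/mL MTT in PBS added for 4 h, formazan dissolved in DMSO, absorbance read at 562 nm. IC50 derived from percent inhibition across concentrations.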

[2] = Antiproliferative activity against human ECA109 cells after 72 hrs by MTT assay; details: ECa-109, 72 h; in short: as §1
PC-3 = assay: Antiproliferative activity against human PC3 cells after 72 hrs by MTT assay; details: PC-3, 72 h; in short: as §1
HCT-116 = assay: Antiproliferative activity against human HCT116 cells after 72 hrs by MTT assay; details: HCT-116, 72 h; in short: as §1

Row | Structure (SMILES) | IC50 [1] [µM] | IC50 [2] [µM] | IC50 (PC-3) [µM] | IC50 (HCT-116) [µM]
1 | CCOC(=O)[C@]1(C)CCC[C@@]2(C)[C@@H]3CC[C@@]4(C)C[C@]3(CC[C@@H]21)C(=O)C4=O | > 100 | > 100 | > 100 | > 100
2 | CCOC(=O)[C@]1(C)CCC[C@@]2(C)[C@@H]3CC[C@@]4(C)C[C@]3(CC[C@@H]21)C(=O)[C@H]4O | > 100 | > 100 | > 100 | > 100
3 | CCOC(=O)[C@]1(C)CCC[C@@]2(C)[C@@H]3CC[C@@]4(C)C[C@]3(CC[C@@H]21)[C@@H](O)[C@H]4O | 52.1 | 90.3 | 87.6 | > 100
4 | CCOC(=O)[C@]1(C)CCC[C@@]2(C)[C@@H]3CC[C@@]4(C)C[C@]3(CC[C@@H]21)C(=O)/C4=N\O | > 100 | > 100 | > 100 | > 100
5 | C[C@]12CC[C@H]3[C@]4(C)CCC[C@@](C)(CO)[C@H]4CC[C@@]3(C1)[C@@H](O)/C2=N\O | > 100 | > 100 | > 100 | > 100
6 | CCOC(=O)[C@]1(C)CCC[C@@]2(C)[C@@H]3CC[C@@]4(C)C[C@]3(CC[C@@H]21)[C@@H](O)/C4=N\O | > 100 | > 100 | > 100 | > 100
7 | CCOC(=O)[C@]1(C)CCC[C@@]2(C)[C@@H]3CC[C@@]4(C)C[C@]3(CC[C@@H]21)[C@H](C=O)[C@H]4O | 24.4 | 26.5 | > 100 | > 100
8 | CCOC(=O)[C@]1(C)CCC[C@@]2(C)[C@@H]3CC[C@@]4(C)C[C@]3(CC[C@@H]21)[C@H](/C=N/O)[C@H]4O | 56.6 | 17.9 | > 100 | > 100
9 | CCOC(=O)[C@]1(C)CCC[C@@]2(C)[C@@H]3CC[C@@]4(C)C[C@]3(CC[C@@H]21)C(=O)[C@H]4N | 97.2 | > 100 | > 100 | > 100
10 | CCOC(=O)[C@]1(C)CCC[C@@]2(C)[C@@H]3CC[C@@]4(C)C[C@]3(CC[C@@H]21)[C@@H](O)[C@H]4N | 19.3 | 41.3 | 25.4 | 20.1
11 | CCOC(=O)[C@]1(C)CCC[C@@]2(C)[C@@H]3CC[C@@]4(C)C[C@]3(CC[C@@H]21)C(=O)[C@H]4NC(=O)[C@@H]1CCCN1 | > 100 | > 100 | > 100 | > 100
12 | CCOC(=O)[C@]1(C)CCC[C@@]2(C)[C@@H]3CC[C@@]4(C)C[C@]3(CC[C@@H]21)[C@@H](O)[C@H]4NC(=O)[C@@H]1CCCN1 | 60.7 | 69.5 | > 100 | > 100
13 | CCOC(=O)[C@]1(C)CCC[C@@]2(C)[C@@H]3CC[C@@]4(C)C[C@]3(CC[C@@H]21)C(=O)[C@H]4NC(=S)Nc1ccccc1 | > 100 | > 100 | > 100 | > 100
14 | CCOC(=O)[C@]1(C)CCC[C@@]2(C)[C@@H]3CC[C@@]4(C)C[C@]3(CC[C@@H]21)C(=O)[C@H]4NC(=S)Nc1cccc2ccccc12 | > 100 | > 100 | > 100 | > 100
15 | CCOC(=O)[C@]1(C)CCC[C@@]2(C)[C@@H]3CC[C@@]4(C)C[C@]3(CC[C@@H]21)C(=O)[C@H]4NC(=S)Nc1cc(C(F)(F)F)cc(C(F)(F)F)c1 | > 100 | > 100 | > 100 | > 100
16 | CCOC(=O)[C@]1(C)CCC[C@@]2(C)[C@@H]3CC[C@@]4(C)C[C@]3(CC[C@@H]21)[C@@H](O)[C@H]4NC(=S)Nc1ccccc1 | > 100 | 72.3 | > 100 | > 100
17 | CCOC(=O)[C@]1(C)CCC[C@@]2(C)[C@@H]3CC[C@@]4(C)C[C@]3(CC[C@@H]21)[C@@H](O)[C@H]4NC(=S)Nc1cccc2ccccc12 | > 100 | 90.9 | > 100 | > 100

Row | Structure (SMILES) | IC50 [1] [µM] | IC50 [2] [µM] | IC50 (PC-3) [µM] | IC50 (HCT-116) [µM]
18 | CCOC(=O)[C@]1(C)CCC[C@@]2(C)[C@@H]3CC[C@@]4(C)C[C@]3(CC[C@@H]21)[C@@H](O)[C@H]4NC(=S)Nc1cc(C(F)(F)F)cc(C(F)(F)F)c1 | 24.1 | 45.8 | 20.6 | 14.3
19 | CCOC(=O)[C@]1(C)CCC[C@@]2(C)[C@@H]3CC[C@]4(C)C=C(C=O)[C@@]3(CC[C@@H]21)C4 | > 100 | > 100 | 40.3 | > 100
20 | CCOC(=O)[C@]1(C)CCC[C@@]2(C)[C@@H]3CC[C@@]4(C)C[C@]3(CC[C@@H]21)[C@H](C=O)[C@H]4N1CCCC1 | > 100 | 30.3 | > 100 | > 100
21 | CCOC(=O)[C@]1(C)CCC[C@@]2(C)[C@@H]3CC[C@@]4(C)C[C@]3(CC[C@@H]21)[C@@H](CN)[C@@H]4O | 4.01 | 5.02 | 15.3 | 12.2
22 | CCOC(=O)[C@]1(C)CCC[C@@]2(C)[C@@H]3CC[C@@]4(C)C[C@]3(CC[C@@H]21)[C@H](CNC(C)=O)[C@H]4OC(C)=O | > 100 | > 100 | > 100 | > 100
23 | CCOC(=O)[C@]1(C)CCC[C@@]2(C)[C@@H]3CC[C@@]4(C)C[C@]3(CC[C@@H]21)[C@H](CNC(C)=O)[C@H]4O | 21.2 | 13.3 | > 100 | > 100
24 | CCOC(=O)[C@]1(C)CCC[C@@]2(C)[C@@H]3CC[C@@]4(C)C[C@]3(CC[C@@H]21)C(Br)C4=O (some centres not stated) | > 100 | > 100 | > 100 | > 100
25 | CCOC(=O)[C@]1(C)CCC[C@@]2(C)[C@@H]3CC[C@@]4(C)C[C@]3(CC[C@@H]21)C(=O)OC4=O | > 100 | > 100 | > 100 | > 100
26 | CCOC(=O)[C@]1(C)CCC[C@@]2(C)[C@@H]3CC[C@](C)(C(=O)O)C[C@@]3(C(=O)O)CC[C@@H]21 | > 100 | > 100 | > 100 | > 100
27 | CCOC(=O)[C@]1(C)CCC[C@@]2(C)[C@@H]3CC[C@](C)(C(N)=O)C[C@@]3(C(=O)O)CC[C@@H]21 | > 100 | > 100 | > 100 | > 100
28 | CCOC(=O)[C@]1(C)CCC[C@@]2(C)[C@@H]3CC[C@](C)(C#N)C[C@@]3(C(=O)O)CC[C@@H]21 | > 100 | > 100 | > 100 | > 100
29 | CCOC(=O)[C@]1(C)CCC[C@@]2(C)[C@@H]3CC[C@](C)(C#N)C[C@@]3(C=O)CC[C@@H]21 | > 100 | > 100 | > 100 | > 100
30 | CCOC(=O)[C@]1(C)CCC[C@@]2(C)[C@@H]3CC[C@@]4(C)C[C@]3(CC[C@@H]21)CC4=O | > 100 | > 100 | > 100 | > 100
31 | CCOC(=O)[C@]1(C)CCC[C@@]2(C)[C@@H]3CC[C@@]4(C)C[C@]3(CC[C@@H]21)[C@H](CO)[C@H]4O | 91.6 | 43.3 | > 100 | > 100
32 | CCOC(=O)[C@]1(C)CCC[C@@]2(C)[C@@H]3CC[C@@]4(C)C[C@]3(CC[C@@H]21)C[C@H]4O | > 100 | > 100 | > 100 | > 100
33 | C[C@@]12CC[C@@H]3[C@@](CC[C@H]4[C@@]3(C)CCC[C@@]4(C)C(=O)O)(CC1=O)C2 [ISOSTEVIOL] | > 100 | > 100 | > 100 | > 100
